Reference: ChEMBL document CHEMBL4680287, “Ibrexafungerp: An orally active β-1,3-glucan synthesis inhibitor” (Bioorg Med Chem Lett, 2021)
≈ marks a conversion by molar mass, not a printed value.

Tests used:
[1] = Inhibition of beta-1,3-glucan synthase in Candida albicans MY1055 microsomal membrane assessed as inhibition of TCA-insoluble material formation using UDP-[3H]-glucose as substrate incubated for 2 hrs in presence of GTP by radioactivity-based assay; assay type: microsomes, Microsome
Method in brief: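 GS IC50 measured using Candida albicans MY1055 microsomal membrane fragments as the enzyme source.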

Candida albicans [2] = assay: Antifungal activity against Candida albicans MY1055 assessed as fungal growth inhibition measured after 24 hrs by liquid microdilution method; assay type: functional
Method in brief: (§1)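 Broth microdilution per CLSI protocols in RPMI medium. Read-out is the MIC, the lowest concentration completely inhibiting fungal growth. Run without serum and with added serum.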

Aspergillus fumigatus [3] = assay: Antifungal activity against Aspergillus fumigatus MF5668 assessed inhibition of fungal growth by measuring morphological changes measured after 24 hrs by microscopy; assay type: functional; settings: read-out: MEC
Method in brief: (§2)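 Microdilution per CLSI protocols in RPMI medium. Read-out is the minimum effective concentration (MEC). Run without serum and with 50% human serum.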

Candida albicans [4] = assay: Antifungal activity against Candida albicans MY1055 assessed as fungal growth inhibition measured after 24 hrs in presence of 50% mouse serum by liquid microdilution method; assay type: functional; method in brief: as §1
[5] = Dose normalized AUC in po dosed mouse; assay type: ADME, organism-based; settings: in vivo
[6] = Oral bioavailability in mouse; assay type: ADME, organism-based; settings: in vivo
Method in brief: (§3)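 Oral bioavailability calculated as oral AUC normalized to the IV dose, divided by the IV AUC.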

Candida albicans [7] = assay: Antifungal activity against Candida albicans MY1055 infected in DBA/2 mouse model of disseminated candidiasis assessed as reduction in fungal burden in kidney by measuring log change in colony forming units at 25 mg/kg, po bid for 7 days by TOKA; assay type: functional; settings: time 7 day
Method in brief: (§4)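 Murine disseminated candidiasis model (TOKA) in mice challenged with C. albicans MY1055 at 2.44 x 10^4 CFU/mouse. Dosed PO, or IP where stated. Kidneys collected aseptically 7 days after challenge and CFUs/g counted. Change in log CFU/g is relative to sham-treated controls; significance by two-tailed t test. Clearance is the percentage of kidneys below the detection limit.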

Candida albicans [8] = assay: Antifungal activity against Candida albicans MY1055 infected in DBA/2 mouse model of disseminated candidiasis assessed as reduction in fungal burden in kidney by measuring log change in colony forming units at 12.5 mg/kg, po bid for 7 days by TOKA; assay type: functional; settings: time 7 day; method in brief: as §4
Candida albicans [9] = assay: Antifungal activity against Candida albicans MY1055 infected in DBA/2 mouse model of disseminated candidiasis assessed as reduction in fungal burden in kidney by measuring log change in colony forming units at 6.25 mg/kg, po bid for 7 days by TOKA; assay type: functional; settings: time 7 day; method in brief: as §4
[10] = Clearance in mouse; assay type: ADME, organism-based; settings: in vivo
[11] = Half life in mouse; assay type: ADME, organism-based; settings: in vivo
[12] = Clearance in rat; assay type: ADME; settings: in vivo
[13] = Half life in rat; assay type: ADME; settings: in vivo
[14] = Dose normalized AUC in po dosed rat; assay type: ADME, organism-based; settings: in vivo
[15] = Oral bioavailability in rat; assay type: ADME, organism-based; settings: in vivo; method in brief: as §3
[16] = Clearance in dog; assay type: ADME, Canis lupus familiaris; settings: in vivo
[17] = Half life in dog; assay type: ADME, Canis lupus familiaris; settings: in vivo
[18] = Dose normalized AUC in po dosed dog; assay type: ADME, organism-based, Canis lupus familiaris; settings: in vivo
[19] = Oral bioavailability in dog; assay type: ADME, organism-based, Canis lupus familiaris; settings: in vivo; method in brief: as §3
[20] = Clearance in rhesus monkey; assay type: ADME, Macaca mulatta; settings: in vivo
[21] = Half life in rhesus monkey; assay type: ADME, Macaca mulatta; settings: in vivo
[22] = Dose normalized AUC in po rhesus monkey; assay type: ADME, organism-based, Macaca mulatta; settings: in vivo
[23] = Oral bioavailability in rhesus monkey; assay type: ADME, organism-based, Macaca mulatta; settings: in vivo; method in brief: as §3
Candida albicans [24] = assay: Antifungal activity against Candida albicans MY1055 infected in ip dosed DBA/2 mouse model of disseminated candidiasis assessed as reduction in fungal burden in kidney administered bid for 7 days by TOKA; assay type: functional; settings: 168 h, time 7 day; method in brief: as §4
Candida albicans [25] = assay: Antifungal activity against Candida albicans MY1055 infected in DBA/2 mouse model of disseminated candidiasis assessed as reduction in fungal burden in kidney by measuring log change in colony forming units at 12.5 mg/kg, ip bid for 7 days by TOKA; assay type: functional; settings: time 7 day; method in brief: as §4
Aspergillus fumigatus [26] = assay: Antifungal activity against Aspergillus fumigatus MF5668 infected in DBA/2N mouse assessed as mouse survival at 12.5 mg/kg, ip bid administered for 7 days starting from 15 to 30 mins post infection and measured up to 21 days relative to control; assay type: functional; settings: 168 h, time 7 day
Method in brief: (§5)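 DBA/2N mice were infected IV with A. fumigatus MF5668 (6.7 x 10^5 CFU/mouse) and treated IP bid for 7 days. Percent survival per dose group was scored at the end of the 21-day survival model and compared with the sham-treated control group.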

Aspergillus fumigatus [27] = assay: Antifungal activity against Aspergillus fumigatus MF5668 infected in DBA/2N mouse assessed as mouse survival at 6.25 mg/kg, ip bid administered for 7 days starting from 15 to 30 mins post infection and measured up to 21 days relative to control; assay type: functional; settings: 168 h, time 7 day; method in brief: as §5
Aspergillus fumigatus [28] = assay: Antifungal activity against Aspergillus fumigatus MF5668 infected in DBA/2N mouse assessed as mouse survival at 3.125 mg/kg, ip bid administered for 7 days starting from 15 to 30 mins post infection and measured up to 21 days relative to control; assay type: functional; settings: 168 h, time 7 day; method in brief: as §5
Aspergillus fumigatus [29] = assay: Antifungal activity against Aspergillus fumigatus MF5668 infected in ip dosed DBA/2N mouse assessed as 90% mouse survival administered bid administered for 7 days starting from 15 to 30 mins post infection and measured up to 21 days; assay type: functional; settings: 168 h, time 7 day
Aspergillus fumigatus [30] = assay: Antifungal activity against Aspergillus fumigatus MF5668 infected in DBA/2N mouse assessed as mean survival time at 12.5 mg/kg, ip bid administered for 7 days starting from 15 to 30 mins post infection and measured up to 21 days; assay type: functional; settings: time 7 day
Method in brief: (§6)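 DBA/2N mice were challenged IV with A. fumigatus MF5668 at 6.7 x 10^5 CFU/mouse, then dosed IP twice daily for 7 days. Survival was followed over a 21-day model, and mean survival time in days was recorded per dose group. A sham-treated control group was run alongside.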

Aspergillus fumigatus [31] = assay: Antifungal activity against Aspergillus fumigatus MF5668 infected in DBA/2N mouse assessed as mean survival time at 6.25 mg/kg, ip bid administered for 7 days starting from 15 to 30 mins post infection and measured up to 21 days; assay type: functional; settings: time 7 day; method in brief: as §6
Aspergillus fumigatus [32] = assay: Antifungal activity against Aspergillus fumigatus MF5668 infected in DBA/2N mouse assessed as mean survival time at 3.125 mg/kg, ip bid administered for 7 days starting from 15 to 30 mins post infection and measured up to 21 days; assay type: functional; settings: time 7 day; method in brief: as §6
Candida albicans [33] = assay: Antifungal activity against Candida albicans MY1055 assessed as reduction in fungal growth in presence of 50% mouse serum; assay type: functional; method in brief: as §1
Nakaseomyces glabratus [34] = assay: Antifungal activity against Candida glabrata MY1381 assessed as fungal growth inhibition; assay type: functional; settings: read-out: MIC100
Pichia kudriavzevii [35] = assay: Antifungal activity against Candida krusei ATCC 6258 assessed as fungal growth inhibition; assay type: functional; settings: read-out: MIC100
Candida tropicalis [36] = assay: Antifungal activity against Candida tropicalis MY1012 assessed as fungal growth inhibition; assay type: functional; settings: read-out: MIC100
Clavispora lusitaniae [37] = assay: Antifungal activity against Clavispora lusitaniae MY1396 assessed as fungal growth inhibition; assay type: functional; settings: read-out: MIC100
Candida parapsilosis [38] = assay: Antifungal activity against Candida parapsilosis ATCC 22019 assessed as fungal growth inhibition; assay type: functional; settings: Lodderomyces parapsilosis, read-out: MIC100
Nakaseomyces glabratus [39] = assay: Antifungal activity against Candida glabrata MY1381 assessed as reduction in fungal growth; assay type: functional
Pichia kudriavzevii [40] = assay: Antifungal activity against Candida krusei ATCC 6258 assessed as reduction in fungal growth; assay type: functional
Candida tropicalis [41] = assay: Antifungal activity against Candida tropicalis MY1012 assessed as reduction in fungal growth; assay type: functional
Clavispora lusitaniae [42] = assay: Antifungal activity against Clavispora lusitaniae MY1396 assessed as reduction in fungal growth; assay type: functional
Candida parapsilosis [43] = assay: Antifungal activity against Candida parapsilosis ATCC 22019 assessed as reduction in fungal growth; assay type: functional; settings: Lodderomyces parapsilosis
Aspergillus fumigatus [44] = assay: Antifungal activity against Aspergillus fumigatus MF5668 assessed inhibition of fungal growth by measuring morphological changes in presence of 50% human serum measured after 24 hrs by microscopy; assay type: functional; settings: read-out: MEC; method in brief: as §2
Aspergillus fumigatus [45] = assay: Antifungal activity against Aspergillus fumigatus MF5668 infected in DBA/2N mouse assessed as mouse survival at 1.56 mg/kg, ip bid administered for 7 days starting from 15 to 30 mins post infection and measured up to 21 days relative to control; assay type: functional; settings: 168 h, time 7 day; method in brief: as §5
Aspergillus fumigatus [46] = assay: Antifungal activity against Aspergillus fumigatus MF5668 infected in DBA/2N mouse assessed as mean survival time at 1.56 mg/kg, ip bid administered for 7 days starting from 15 to 30 mins post infection and measured up to 21 days; assay type: functional; settings: time 7 day; method in brief: as §6
Candida albicans [47] = assay: Antifungal activity against Candida albicans MY1055 assessed as fungal growth inhibition in presence of 50% mouse serum; assay type: functional; settings: read-out: MIC100; method in brief: as §1
Candida albicans [48] = assay: Antifungal activity against Candida albicans MY1055 assessed as reduction in fungal growth; assay type: functional; method in brief: as §1
Aspergillus fumigatus [49] = assay: Antifungal activity against Aspergillus fumigatus MF5668 infected in ip dosed DBA/2N mouse assessed as 50% mouse survival administered bid administered for 7 days starting from 15 to 30 mins post infection and measured up to 21 days; settings: 168 h

CC(C)[C@@H](C)[C@@]1(C)CC[C@]2(C)[C@H]3CC[C@@H]4[C@@]5(COC[C@@]4(C)[C@@H](OC[C@](C)(N)C(C)(C)C)[C@H](n4ncnc4-c4ccncc4)C5)C3=CC[C@@]2(C)[C@@H]1C(=O)O [IBREXAFUNGERP]
IC50 [1]: 0.001 mg/L | MIC (Candida albicans [2]): 0.06 mg/L (≈ 0.0822 µM) | minimal effective concentration (Aspergillus fumigatus [3]): < 0.03 µg/mL | MIC (Candida albicans [4]): 0.5 mg/L | AUC/dose [5]: 0.59 µM·kg·h/mg | bioavailability [6]: 34% | Activity (Candida albicans [7]): -4.6 deltalog10CFU | Activity (Candida albicans [8]): -3.2 deltalog10CFU | Activity (Candida albicans [9]): -2.2 deltalog10CFU | clearance [10]: 0.84 L/h/kg | half-life [11]: 4.4 h | clearance [12]: 0.48 L/h/kg | half-life [13]: 8.3 h | AUC/dose [14]: 0.69 µM·kg·h/mg | bioavailability [15]: 23% | clearance [16]: 0.24 L/h/kg | half-life [17]: 11.3 h | AUC/dose [18]: 1.07 µM·kg·h/mg | bioavailability [19]: 18% | clearance [20]: 0.66 L/h/kg | half-life [21]: 5.7 h | AUC/dose [22]: 0.33 µM·kg·h/mg | bioavailability [23]: 16% | ED99 (Candida albicans [24]): 0.84 mg/kg | Activity (Candida albicans [25]): -3.99 deltalog10CFU | survival at 12.5 mg/kg (Aspergillus fumigatus [26]): 90% | survival at 6.25 mg/kg (Aspergillus fumigatus [27]): 90% | survival at 3.125 mg/kg (Aspergillus fumigatus [28]): 20% | ED90 (Aspergillus fumigatus [29]): 8.9 mg/kg | MST (Aspergillus fumigatus [30]): 19.4 days | MST (Aspergillus fumigatus [31]): 19.2 days | MST (Aspergillus fumigatus [32]): 12.2 days | MIC50 (Candida albicans [33]): 0.25 mg/L | MIC (Nakaseomyces glabratus [34]): 1 mg/L (≈ 1.37 µM) | MIC (Pichia kudriavzevii [35]): 4 mg/L (≈ 5.48 µM) | MIC (Candida tropicalis [36]): 8 mg/L (≈ 11 µM) | MIC (Clavispora lusitaniae [37]): 2 mg/L (≈ 2.74 µM) | MIC (Candida parapsilosis [38]): 0.5 mg/L (≈ 0.685 µM) | MIC50 (Nakaseomyces glabratus [39]): 1 mg/L (≈ 1.37 µM) | MIC50 (Pichia kudriavzevii [40]): 2 mg/L (≈ 2.74 µM) | MIC50 (Candida tropicalis [41]): 1 mg/L (≈ 1.37 µM) | MIC50 (Clavispora lusitaniae [42]): 1 mg/L (≈ 1.37 µM) | MIC50 (Candida parapsilosis [43]): < 0.03 mg/L | minimal effective concentration (Aspergillus fumigatus [44]): 0.25 µg/mL | survival at 1.56 mg/kg (Aspergillus fumigatus [45]): 0% | MST (Aspergillus fumigatus [46]): 5.1 days | MIC (Candida albicans [47]): 0.5 mg/L | MIC50 (Candida albicans [48]): < 0.03 mg/L | ED50 (Aspergillus fumigatus [49]): 4.5 mg/kg
